Experimental data from different studies.
Lines come from different studies, so protocols differ.
Target: Serine/threonine-protein kinase Chk1 (CHEK1, Homo sapiens, UniProt O14757)
Residues used in one study (O14757 1-476): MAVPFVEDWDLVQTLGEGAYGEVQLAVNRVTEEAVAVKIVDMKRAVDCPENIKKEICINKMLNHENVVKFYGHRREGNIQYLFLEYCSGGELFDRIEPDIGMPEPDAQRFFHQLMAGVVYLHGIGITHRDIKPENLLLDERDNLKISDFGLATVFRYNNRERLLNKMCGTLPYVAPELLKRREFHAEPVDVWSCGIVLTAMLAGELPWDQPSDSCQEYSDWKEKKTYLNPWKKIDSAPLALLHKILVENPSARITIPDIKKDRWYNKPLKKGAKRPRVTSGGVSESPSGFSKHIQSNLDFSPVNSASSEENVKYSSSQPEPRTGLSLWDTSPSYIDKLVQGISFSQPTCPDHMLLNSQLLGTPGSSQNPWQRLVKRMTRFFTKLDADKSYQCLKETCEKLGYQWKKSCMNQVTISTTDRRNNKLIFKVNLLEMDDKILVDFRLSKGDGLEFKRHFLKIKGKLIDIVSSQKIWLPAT

Compound | test | setting | endpoint | value
C[C@H]1CC[C@H](n2c3cnccc3c3cnc(Nc4ccc5c(n4)CCN(C(=O)CO)C5)nc32)CC1 | cell-free assay | 1 µM | remaining signal | 93%
CC#CC(=O)N1CCC[C@H]1c1nc(-c2ccc(C(=O)Nc3ccccn3)cc2)c2c(N)nccn12 | enzyme activity, inhibitor | 1 µM | inhibition | 20%
COc1ccc2oc(-c3ccc4nc(N)oc4c3)c/c(=N\c3ccccc3NC(=O)CCN)c2c1 | binding | 1 µM | remaining binding | 87%
CCCCC(=O)Nc1ccc(-c2ccc3ncn(CCC)c(=O)c3c2)cn1 | binding, competition with immobilised ligand | 0.5 µM | remaining binding | 86%
C=CC(=O)N1CCC[C@@H](n2nc(-c3ccc(Oc4ccccc4)cc3)c3c(N)ncnc32)C1 | enzyme activity, inhibitor | 1 µM | inhibition | 10%
N#Cc1ccc(NC(=O)Nc2ccccc2)cc1 | cell-free assay, competition with immobilised ligand | 25 µM | remaining binding | 91%
C1=C/COCc2cc(ccc2OCCN2CCCC2)Nc2nccc(n2)-c2cccc(c2)COC/1 | cell-free assay | 0.1 µM | remaining signal | 100%
COc1ccc2[nH]c3c4[nH]c5ccc(OC)cc5c4c4c(c3c2c1)C(=O)NC4=O | binding | 1 µM | remaining binding | 12%
C#Cc1cnc(Nc2ccnc(CO)c2)nc1Nc1ccccc1S(C)(=O)=NC#N (stereo not drawn) | cell-free assay | 1 µM | remaining signal | 38%
